Laboratory results: ChEMBL document CHEMBL5154824, “Design and synthesis of multifunctional microtubule targeting agents endowed with dual pro-apoptotic and anti-autophagic efficacy” (Eur J Med Chem, 2022)
Calls of active or inactive are those of the source. The calls are words filed in the database; no cut-off is given here.

What was measured:
[1] = biological target: T1, Tubulin (Homo sapiens) (UniProt P68371+Q9H4B7+P0DPH7+P68366+Q13509+Q71U36+P04350+Q3ZCM7+P07437+P68363+Q9BQE3+Q6PEY2+Q13885+Q9BVA1+Q9BUF5); assay: Inhibition of tubulin (unknown origin) assembly measured at 5 uM by fluorescence assay; format: protein-complex assay
[2] = tested on: HeLa; assay: Cytotoxicity against human HeLa cells overexpressing tubulin beta3 assessed as inhibition of cell growth measured after 48 hrs by MTT assay; format: functional, cell-based
How it was run: (§1)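 MTT assay. Cells were exposed for 48 h to increasing concentrations of compound. Ovarian A2780 was paired with its P-gp-overexpressing A2780AD counterpart, and HeLa with HeLa β3, which overexpresses the tubulin β3 isotype. IC50 is the mean ± SD of three independent experiments.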

[3] = Ratio of IC50 for cytotoxicity against human […] assessed as inhibition of cell growth measured after 48 hrs to IC50 for cytotoxicity against human A2780 cells assessed as inhibition of cell growth measured after 48 hrs; format: functional
How it was run: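 MTT assay: cells exposed to increasing compound concentrations for 48 h. Lines were A2780 and its P-gp-overexpressing A2780AD counterpart, and HeLa and HeLa β3 (tubulin β3-overexpressing). IC50 is the mean ± SD of three independent experiments. R/S is the IC50 in the resistant line divided by that in the parental line.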

[4] = biological target: T1, Tubulin (Homo sapiens); assay: Binding affinity to tubulin (unknown origin) using podophyllotoxin by Competition assay; format: protein-complex assay
How it was run: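 Fluorescence competition: compound and tubulin at equal concentrations (0.1, 0.5 or 1 μM each) titrated with podophyllotoxin up to 10 μM; excitation 350 nm, emission read at 450 nm on plate reader; displacement judged as fluorescence decrease.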

[5] = Cytotoxicity against human MFD-1 cells assessed as inhibition of cell growth measured after 72 hrs by MTT assay; format: functional, cell-based; settings: MFD-1, 72 h
How it was run: (§2)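 Oesophageal adenocarcinoma lines were exposed to at least 8 increasing concentrations for 72 h. Viability was measured by MTT. IC50 is the mean ± SD of at least three independent experiments.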

[6] = tested on: OE19; assay: Cytotoxicity against human OE19 cells assessed as inhibition of cell growth measured after 72 hrs by MTT assay; format: functional, cell-based; settings: OE19, 72 h; how it was run: as §2
[7] = tested on: TR146; assay: Induction of apoptosis in human TR146 cells assessed as increase in apoptotic cells at 0.5 uM after 48 hrs by Annexin V-FITC/PI staining based flow cytometry method; format: functional, cell-based
How it was run: (§3)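 Ca9.22 or TR146 cells were seeded at 30×10^4 cells/mL and treated with 500 nM compound or 1% EtOH (v/v) vehicle for 48 h. Annexin V/PI staining was read by flow cytometry, gating 10,000 cells on vehicle-treated cells. Data are mean ± SEM (n = 3).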

[8] = tested on: A2780; assay: Cytotoxicity against human A2780AD cells assessed as inhibition of cell growth measured after 48 hrs by MTT assay; format: functional, cell-based; settings: A2780, 48 h; how it was run: as §1
[9] = tested on: SCC-4; assay: Induction of apoptosis in human SCC-4 cells assessed as increase in apoptotic cells at 0.5 uM after 48 hrs by Annexin V-FITC/PI staining based flow cytometry method; format: functional, cell-based
How it was run: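 SCC4 cells were treated at 0.5 or 2 μM for 48 h, then stained with Annexin V/PI and analysed by flow cytometry. Data are mean ± SEM of three independent experiments, with an unpaired one-tailed t-test versus vehicle.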

[10] = tested on: HeLa; assay: Induction of autophagy in human HeLa cells assessed as increase in number of autophagosomes formation at 10 uM measured after 3 hrs by immunofluorescence based laser scanning confocal microscopic analysis; format: functional, cell-based
How it was run: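 HeLa cells in growth medium were treated at 1 or 10 μM, with BafA1 300 nM as reference, for 3 h. Cells were fixed in ice-cold methanol, immunostained for LC3 (autophagosomes) and LAMP1, and imaged by laser scanning confocal microscopy.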

[11] = tested on: HeLa; assay: Cytotoxicity against human HeLa cells assessed as inhibition of cell growth measured after 48 hrs by MTT assay; format: functional, cell-based; how it was run: as §1
[12] = Cytotoxicity against human SKGT4 cells assessed as inhibition of cell growth measured after 72 hrs by MTT assay; format: functional, cell-based; settings: SKGT4, 72 h; how it was run: as §2
[13] = tested on: Ca9-22; assay: Induction of apoptosis in human Ca9-22 cells assessed as increase in apoptotic cells at 0.5 uM after 48 hrs by Annexin V-FITC/PI staining based flow cytometry method; format: functional, cell-based; how it was run: as §3
[14] = tested on: HeLa; assay: Induction of morphological changes in human HeLa cells assessed as cell rounding at 10 uM incubated for 3 hrs by phalloidin staining based laser scanning confocal microscopic analysis; format: functional
How it was run: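 HeLa cells in growth medium were treated at 1 or 10 μM, with BafA1 300 nM as reference, for 3 h. Cells were fixed in 4% PFA, stained with anti-GM130 for the Golgi and AF647-phalloidin for actin, and imaged by laser scanning confocal microscopy.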

CN1CCN(C(=O)OC2=C(c3cccc4ncccc34)Oc3cc4ccccc4cc3-n3cccc32)CC1
inhibition [1]: 100% | IC50 [2]: 331 nM | Ratio IC50 [3]: 0.67 | Activity [4]: Active | IC50 [5]: 1210 nM | IC50 [6]: 730 nM | Activity [7]: Active | IC50 [8]: 399 nM | Activity [9]: Active | Activity [10]: Active | IC50 [11]: 469 nM | IC50 [12]: 550 nM | Activity [13]: Active

O=C(OC1=C(c2cccc3ncccc23)Oc2cc3ccccc3cc2-n2cccc21)C1CCNCC1
Activity [14]: Active
